# Test results: ChEMBL document CHEMBL3286189, “Discovery and SAR studies of a novel class of cytotoxic 1,4-disubstituted piperidines via Ugi reaction” (Eur J Med Chem, 2014)
# Experiments:
# Type in all cases: functional, cell-based
# CCRF-CEM = assay: Cytostatic activity against human CEM cells assessed as inhibition of cell proliferation after 72 hrs by coulter counting analysis
# In short: (§1)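 Anti-proliferative screen in murine leukemia L1210, human T-lymphocyte CEM and human cervix carcinoma HeLa cultures. The value reported is the IC50, the concentration that inhibits cell proliferation by 50%.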
# HeLa = assay: Cytostatic activity against human HeLa cells assessed as inhibition of cell proliferation after 72 hrs by coulter counting analysis; in short: as §1
# L1210 = assay: Cytostatic activity against mouse L1210 cells assessed as inhibition of cell proliferation after 48 hrs by coulter counting analysis; in short: as §1
# Huh-7 = assay: Cytostatic activity against human HuH7 cells assessed as inhibition of cell proliferation after 96 hrs by coulter counting analysis; settings: Huh-7, 96 h
# In short: (§2)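 Anti-proliferative testing extended to human kidney Caki-1 and human liver Huh-7 tumour cells. The value reported is the IC50, the concentration that inhibits tumour cell growth by 50%.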
# CAKI-1 = assay: Cytostatic activity against human Caki1 cells assessed as inhibition of cell proliferation after 96 hrs by coulter counting analysis; settings: CAKI-1, 96 h; in short: as §2
Compound,"IC50 (CCRF-CEM; Homo sapiens, CCRF-CEM, 72 h) [µM]","IC50 (HeLa; Homo sapiens, HeLa, 72 h) [µM]","IC50 (L1210; Mus musculus, L1210, 48 h) [µM]",IC50 (Huh-7) [µM],IC50 (CCRF-CEM; ccrf-cem) [µM],IC50 (L1210; l1210) [µM],IC50 (HeLa; hela) [µM],IC50 (CAKI-1) [µM]
COC(=O)C[C@H](NC(=O)OC(C)(C)C)C(=O)N(CC(=O)OC)C1(C(=O)NCc2ccccc2)CCN(Cc2ccccc2)CC1,46,32,49,–,–,–,–,–
C=CCOC(=O)N1CCC(C(=O)NCc2ccccc2)(N(Cc2ccccc2)C(=O)[C@H](CC(=O)OC)NC(=O)OC(C)(C)C)CC1,65,107,24,–,–,–,–,–
COC(=O)C[C@H](NC(=O)OC(C)(C)C)C(=O)N(Cc1ccccc1)C1(C(=O)NCc2ccccc2)CCN(C(=O)OC(C)(C)C)CC1,21,24,21,–,–,–,–,–
CCCCNC(=O)C1(N(Cc2ccccc2)C(=O)[C@H](CC(=O)OC)NC(=O)OC(C)(C)C)CCN(Cc2ccccc2)CC1,28,36,24,–,–,–,–,–
COC(=O)C[C@H](NC(=O)OC(C)(C)C)C(=O)N(Cc1ccccc1)C1(C(=O)NC(C)(C)C)CCN(Cc2ccccc2)CC1,24,21,23,–,–,–,–,–
COC(=O)C[C@H](NC(=O)OC(C)(C)C)C(=O)N(Cc1ccccc1)C1(C(=O)NC2CCCCC2)CCN(Cc2ccccc2)CC1,20,21,19,–,–,–,–,–
COC(=O)CNC(=O)C1(N(Cc2ccccc2)C(=O)[C@H](CC(=O)OC)NC(=O)OC(C)(C)C)CCN(Cc2ccccc2)CC1,109,227,123,–,–,–,–,–
COC(=O)C[C@H](NC(=O)OC(C)(C)C)C(=O)N(Cc1cc(OC)c(OC)c(OC)c1)C1(C(=O)NCc2ccccc2)CCN(Cc2ccccc2)CC1,23,22,31,–,–,–,–,–
COC(=O)C[C@H](NC(=O)OC(C)(C)C)C(=O)NC1(C(=O)NCc2ccccc2)CCN(Cc2ccccc2)CC1,25,24,23,–,–,–,–,–
COC(=O)C[C@H](NC(=O)OC(C)(C)C)C(=O)N(C)C1(C(=O)NCc2ccccc2)CCN(Cc2ccccc2)CC1,20,11,17,–,–,–,–,–
CCC(C)N(C(=O)[C@H](CC(=O)OC)NC(=O)OC(C)(C)C)C1(C(=O)NCc2ccccc2)CCN(Cc2ccccc2)CC1 (some centres undefined),19,16,20,–,–,–,–,–
CC(C)(C)OC(=O)N1CCC[C@H]1C(=O)N(Cc1ccccc1)C1(C(=O)NCc2ccccc2)CCN(Cc2ccccc2)CC1,> 50,137,61,–,–,–,–,–
CC(C)(C)OC(=O)N[C@@H](CC(=O)O)C(=O)N(Cc1ccccc1)C1(C(=O)NCc2ccccc2)CCN(Cc2ccccc2)CC1,> 200,> 200,164,–,–,–,–,–
CC(C)(C)OC(=O)N[C@@H](CC(N)=O)C(=O)N(Cc1ccccc1)C1(C(=O)NCc2ccccc2)CCN(Cc2ccccc2)CC1,26,25,27,–,–,–,–,–
CNC(=O)C[C@H](NC(=O)OC(C)(C)C)C(=O)N(Cc1ccccc1)C1(C(=O)NCc2ccccc2)CCN(Cc2ccccc2)CC1,63,84,94,–,–,–,–,–
CN(C)C(=O)C[C@H](NC(=O)OC(C)(C)C)C(=O)N(Cc1ccccc1)C1(C(=O)NCc2ccccc2)CCN(Cc2ccccc2)CC1,59,68,76,–,–,–,–,–
COC(=O)C[C@H](NC(=O)OC(C)(C)C)C(=O)N(Cc1ccccc1)C1(C(=O)NCc2ccccc2)CCNCC1,124,> 167,> 200,–,–,–,–,–
COC(=O)C[C@H](N)C(=O)N(Cc1ccccc1)C1(C(=O)NCc2ccccc2)CCN(Cc2ccccc2)CC1,104,100,90,–,–,–,–,–
C=CCOC(=O)N1CCC(C(=O)NCc2ccccc2)(N(Cc2ccccc2)C(=O)[C@@H](N)Cc2ccccc2)CC1,54,63,49,–,–,–,–,–
CCC(C)N(C(=O)[C@@H](N)Cc1ccccc1)C1(C(=O)NCc2ccccc2)CCN(Cc2ccccc2)CC1 (some centres undefined),99,90,81,–,–,–,–,–
CCC(C)N(C(=O)[C@@H](N)CC(=O)OC)C1(C(=O)NCc2ccccc2)CCN(Cc2ccccc2)CC1 (some centres undefined),238,> 250,244,–,–,–,–,–
CCC(C)N(C(=O)[C@@H](N)CC(=O)OC)C1(C(=O)NCc2ccccc2)CCNCC1 (some centres undefined),> 250,> 250,> 250,–,–,–,–,–
O=C(N[C@@H](Cc1ccccc1)C(=O)N(Cc1ccccc1)C1(C(=O)NCc2ccccc2)CCN(Cc2ccccc2)CC1)Oc1ccccc1,9,17,3.5,–,–,–,–,–
CC(C)(C)NC(=O)C1(N(C(=O)[C@H](Cc2ccccc2)NC(=O)OC(C)(C)C)C2CC2)CCN(Cc2ccccc2)CC1,19,20,14,–,–,–,–,–
CC(C)(C)NC(=O)C1(N(C(=O)[C@H](Cc2ccccc2)NC(=O)OC(C)(C)C)C2CC2)CCN(C(=O)OC(C)(C)C)CC1,19,20,14,–,–,–,–,–
CCC(C)N(C(=O)[C@@H](NC(=O)OCc1ccccc1)[C@@H](C)CC)C1(C(=O)NCc2ccccc2)CCN(Cc2ccccc2)CC1 (some centres undefined),111,119,83,–,–,–,–,–
"COC(=O)C[C@H](NC(=O)OC(C)(C)C)C(=O)N(Cc1ccccc1)C1(C(=O)NCc2ccccc2)CCN(Cc2ccccc2)C1 (single isomer, unassigned; diastereomer 2)",–,18,–,–,22,9,–,–
"COC(=O)C[C@H](NC(=O)OC(C)(C)C)C(=O)N(Cc1ccccc1)C1(C(=O)NCc2ccccc2)CCN(Cc2ccccc2)C1 (single isomer, unassigned; diastereomer-1)",19,–,6.2,–,–,–,16,–

# The remaining compounds from weak to strong by IC50 (CCRF-CEM; Homo sapiens, CCRF-CEM, 72 h), led by results:
"IC50 (CCRF-CEM; Homo sapiens, CCRF-CEM, 72 h) [µM]","IC50 (HeLa; Homo sapiens, HeLa, 72 h) [µM]","IC50 (L1210; Mus musculus, L1210, 48 h) [µM]",IC50 (Huh-7) [µM],IC50 (CCRF-CEM; ccrf-cem) [µM],IC50 (L1210; l1210) [µM],IC50 (HeLa; hela) [µM],Compound,IC50 (CAKI-1) [µM]
19,20,18,–,–,–,–,COC(=O)C[C@H](NC(=O)OC(C)(C)C)C(=O)N(Cc1ccccc1)C1(C(=O)NCc2ccccc2)CCN(Cc2ccccc2)CC1,–
16,19,22,–,–,–,–,COC(=O)C[C@H](NC(=O)OC(C)(C)C)C(=O)N(Cc1ccc(F)cc1)C1(C(=O)NCc2ccccc2)CCN(Cc2ccccc2)CC1,–
16,30,11,–,–,–,–,CC[C@H](C)[C@H](NC(=O)OCc1ccccc1)C(=O)N(C1CC1)C1(C(=O)NCc2ccccc2)CCN(Cc2ccccc2)CC1,–
15,148,17,–,–,–,–,CC(C)(C)NC(=O)C1(N(C(=O)[C@H](Cc2ccccc2)NC(=O)OCc2ccccc2)C2CC2)CCN(C(=O)OC(C)(C)C)CC1,–
14,21,21,–,–,–,–,COC(=O)C[C@H](NC(=O)OC(C)(C)C)C(=O)N(CCNc1ccccc1)C1(C(=O)NCc2ccccc2)CCN(Cc2ccccc2)CC1,–
10,24,4.2,–,–,–,–,CCC(C)N(C(=O)[C@H](Cc1ccccc1)NC(=O)OC(C)(C)C)C1(C(=O)NCc2ccccc2)CCN(Cc2ccccc2)CC1 (some centres undefined),–
7.1,10,4.4,–,–,–,–,CC[C@H](C)[C@H](NC(=O)OC(C)(C)C)C(=O)N(Cc1ccccc1)C1(C(=O)NCc2ccccc2)CCN(Cc2ccccc2)CC1,–
6.8,11,5.1,–,–,–,–,CC[C@@H](C)[C@H](NC(=O)OCc1ccccc1)C(=O)N(Cc1ccccc1)C1(C(=O)NCc2ccccc2)CCN(C(=O)OC(C)(C)C)CC1,–
6.7,7.9,14,–,–,–,–,COC(=O)C[C@H](NC(=O)OC(C)(C)C)C(=O)N(C1CC1)C1(C(=O)NCc2ccccc2)CCN(Cc2ccccc2)CC1,–
6.2,4.7,5.3,–,–,–,–,COC(=O)C[C@H](NC(=O)OCc1ccccc1)C(=O)N(C1CC1)C1(C(=O)NCc2ccccc2)CCN(Cc2ccccc2)CC1,–
6,26,6.6,–,–,–,–,CC(C)(C)NC(=O)C1(N(C(=O)[C@H](Cc2ccccc2)NC(=O)OCc2ccccc2)C2CC2)CCN(Cc2ccccc2)CC1,–
5.9,5.9,4.6,6.6,–,–,–,CC(C)(C)OC(=O)N[C@@H](Cc1c[nH]c2ccccc12)C(=O)N(Cc1ccccc1)C1(C(=O)NCc2ccccc2)CCN(Cc2ccccc2)CC1,14
5.7,13,5,–,–,–,–,CC(C)(C)OC(=O)N[C@@H](Cc1ccccc1)C(=O)N(Cc1ccccc1)C1(C(=O)NCc2ccccc2)CCN(C(=O)OC(C)(C)C)CC1,–
5.2,23,5,–,–,–,–,CC(C)(C)OC(=O)N[C@@H](Cc1ccc(O)cc1)C(=O)N(Cc1ccccc1)C1(C(=O)NCc2ccccc2)CCN(Cc2ccccc2)CC1,–
5.2,14,5.4,–,–,–,–,COC(=O)C[C@H](NC(=O)OCC1c2ccccc2-c2ccccc21)C(=O)N(Cc1ccccc1)C1(C(=O)NCc2ccccc2)CCN(Cc2ccccc2)CC1,–
4.7,7,4.2,8.1,–,–,–,C=CCOC(=O)N1CCC(C(=O)NCc2ccccc2)(N(Cc2ccccc2)C(=O)[C@H](Cc2ccccc2)NC(=O)OC(C)(C)C)CC1,12
4.5,14,5.8,–,–,–,–,COC(=O)C[C@H](NC(=O)OCc1ccccc1)C(=O)N(Cc1ccccc1)C1(C(=O)NCc2ccccc2)CCN(Cc2ccccc2)CC1,–
4.5,4.3,5.3,6.4,–,–,–,CCC(C)N(C(=O)[C@H](CC(=O)OC)NC(=O)OCc1ccccc1)C1(C(=O)NCc2ccccc2)CCN(Cc2ccccc2)CC1 (some centres undefined),8.7
